CHO parental Ca: signal in parental CHO cells, OX1R antagonist counter-screen | parental CHO-K1, ATP-induced calcium, Fluo-8 fluorescence | inhibition, % at 5.6 µM | hit rate 0.63% among 330,000 | AID 463079;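 active = inhibition above that plate's mean sample inhibition plus 3 SD, cut at about 26% in these data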;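 also: 0% = ATP-challenged DMSO wells and 100% = DMSO wells without ATP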
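Assay system: parental CHO cells; Read-out basis: percent inhibition of ATP-evoked calcium rise, normalized to controls; Benchmarks: ATP and no-ATP DMSO wells; Compound dosing: single nominal dose of 5.6 µM per compound; Signal: Fluo-8 calcium dye fluorescence; Also added: ATP as calcium-mobilizing challenge; Repeats: singlicate.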
GPR7 antagonist: antagonists of human GPR7 (neuropeptides B/W receptor 1); inhibition, % at 4.4 µM; AID 1861; GPR7-expressing cells, fluorescence antagonist assay; hit rate 1.1% among 290,000; P48145; in the data active = inhibition above about 16%, passing the limit was not always enough;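 also: cells stimulated with the agonist NPW; 0% = agonist with vehicle and 100% = vehicle without agonist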
OX1R antag-1: blocks the human orexin 1 receptor; CHO/OX1R cells, Fluo-8 calcium fluorescence, orexin A; inhibition, % at 5 µM; hit rate 0.43% among 330,000;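 active = inhibition above its plate's threshold, mean inhibition of all tested compounds on the plate plus 3 SD, cut at about 37% in these data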;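 also: 0% = orexin A challenge wells and 100% = SB-334867-A antagonist wells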
Target sequence (O43613 whole entry, looked up): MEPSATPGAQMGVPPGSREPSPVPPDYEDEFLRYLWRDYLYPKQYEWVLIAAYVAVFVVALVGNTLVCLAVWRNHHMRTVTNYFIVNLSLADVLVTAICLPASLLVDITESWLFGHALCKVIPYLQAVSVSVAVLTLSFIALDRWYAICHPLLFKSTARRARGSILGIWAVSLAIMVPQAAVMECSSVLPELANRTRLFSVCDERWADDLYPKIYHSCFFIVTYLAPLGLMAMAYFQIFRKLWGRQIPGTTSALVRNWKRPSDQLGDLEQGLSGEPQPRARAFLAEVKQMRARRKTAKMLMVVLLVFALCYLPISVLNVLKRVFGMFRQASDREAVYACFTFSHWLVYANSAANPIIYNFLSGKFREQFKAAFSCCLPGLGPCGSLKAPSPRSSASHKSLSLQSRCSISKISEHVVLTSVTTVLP
OX1R antag-2: antagonists of human orexin 1 receptor (OX1R). O43613. hit rate 1.8% among 330,000. AID 485270. OX1R-expressing cells, FRET antagonist read-out. inhibition, % at 6.6 µM; in the data active = inhibition mostly above about 38%, no sharp cut-off; inactive = mostly below about 40%;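 also: 0% = agonist challenge alone and 100% = reference antagonist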
GalR3 antagonist: blocks the human galanin receptor 3; HEK293 GalR3-CNG cAMP membrane potential fluorescence; galR3 body fused to GalR1 C-terminus; inhibition, % at 3 µM; hit rate 0.44% among 360,000;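 active = inhibition above the screen-wide average plus 3 SD, cut at about 13% in these data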;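 also: forskolin and galanin both at EC90 stimulate the cells; cAMP rise reported by CNG channel membrane potential dye signal; 0% = forskolin plus galanin with DMSO and 100% = forskolin alone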
Active calls of the source: *; / = no result given; + = active, no number. Rows were chosen to be rich in hits. Some 3.1% of all compounds tested hit in one or more screens of this group.

SMILES	CHO parental Ca	GPR7 antagonist	OX1R antag-1	OX1R antag-2	GalR3 antagonist
CC(=O)OC1COC(OC2C(O)C(C)OC(OC3C(OC4CCC5(C)C(CCC6(C)C5CC=C5C7CC(C)(C)CCC7(C(=O)O)CCC56C)C4(C)CO)OCC(O)C3O)C2O)C(O)C1OC(C)=O (stereo not given)	101*	-14	105*	22	/
O=C(NC1CCCC(C(F)(F)F)C1)c1ccc([N+](=O)[O-])o1 (stereo not given)	-7	/	-15	20	-4
Cc1cc(C(=O)N2CCN(C/C=C/c3ccccc3)CC2)cs1	-19	20*	-19	5	/
CC(C)n1c2ccccc2c2nnc(SCC(=O)OCN3C(=O)c4ccccc4C3=O)nc21	-17	-9	-1	50*	-2
CCCOC(=O)/C(=C\c1ccc([N+](=O)[O-])o1)NC(=O)c1ccccc1	-12	-5	-18	49	-2
COCc1ccc(CN2CCC(C(=O)Nc3cccc(-c4cscn4)c3)CC2)o1	-34	-10	-31	-5	-3
Cc1nc(SCc2nc3cc(Cl)c(F)cc3[nH]2)c2oc3ccccc3c2n1	1	/	33	53*	0
O=c1cc(-c2c(F)c(F)c(F)c(F)c2F)oc2c(F)c(F)c(F)c(F)c12	68*	6	43*	45*	/
CN(C)c1ccc(NC(=O)c2ccc3nsnc3c2)cc1	-5	-4	16	32	-2
S=C(NCCN1CCCCC1)Nc1ccccc1	-4	-4	-16	8	-6
CC(=O)c1c(C)[nH]c(C(=O)OCC(=O)Nc2ccc(Cl)cc2[N+](=O)[O-])c1C	12	-6	8	57	71*
Cc1noc(NS(=O)(=O)c2ccc(NC(=O)c3cc4ccccc4o3)cc2)c1C	-14	/	-14	3	-5
COc1cccc2c1C(=O)c1c(O)c3c(c(O)c1C2=O)C[C@](O)(C(C)=O)C[C@H]3O[C@@H]1C[C@@H](N)[C@@H](O)[C@@H](C)O1	10	/	4	49*	5
Cc1cc(C)c2c(c1)/C(=N\N=c1\sc3ccccc3n1C)C(=O)N2	15	-6	-4	15	3
O=C(Nc1ccccc1)N1CCN(Cc2ccc(Cl)cc2)CC1	-15	7	-5	12	-3
CN(Cc1ccccc1)C(=O)Cn1c(=O)oc2cc(S(=O)(=O)N3CCCC3)ccc21	-8	-1	-14	14	-3
CCOc1cc(/C=N/Nc2nnc(C)n2N)ccc1OC(C)=O	/	-4	/	/	-11
CC(=O)Nc1ccc(NC(=O)c2nc(S(=O)(=O)Cc3cccc(C)c3)ncc2Cl)cc1	26	17	25	5	0
CC(=O)OCCn1c(=O)c2cc3c(=O)n(CCOC(C)=O)c(=O)c3cc2c1=O	2	-1	-7	68*	6
Cc1oc2c(c1C(=O)c1ccccc1)C(=O)C(=O)c1ccccc1-2	-16	19	5	+	-5
COc1ccc([C@@H]2CC=C(C(=O)O)[C@H](c3ccc(Cl)cc3)N2S(=O)(=O)c2ccccc2C)cc1	-26	/	-14	48*	-3
Cc1ccc([C@@H]2CC=C(C(=O)O)[C@H](c3ccc(Br)cc3)N2S(=O)(=O)c2ccccc2C)cc1	-3	/	25	39*	-5
CC(C)C[C@H](NC(=O)c1ccc(Cl)c(Cl)c1)C(=O)N1CCC[C@H]1C(=O)NCc1ccccc1	/	/	/	/	0
CCCSc1nc(N)c(C#N)c(-c2ccc(C)cc2)c1C#N	41*	-7	5	17	-7
CC(C)CCNC(=O)[C@@H](Cc1ccccc1)NC(=O)[C@H]1O[C@@H](n2ccc(=O)[nH]c2=O)[C@H](O)[C@@H]1O	/	/	/	/	-4
SMILES	CHO parental Ca	GPR7 antagonist	OX1R antag-1	OX1R antag-2	GalR3 antagonist
COC(=O)c1cc(=O)n(Cc2ccco2)c(=Nc2ccccc2)s1	/	/	/	/	-8
Cc1cccn2c(=O)c3cc(C(=O)NCC4CCCO4)c(=N)n(CCc4ccccc4)c3nc12 (stereo not given)	-4	1	-26	51*	-8
Cc1ccc(NC(=O)c2nc(S(=O)(=O)Cc3ccccc3C)ncc2Cl)cc1C	40*	21	25	34	-6
CCCn1c2ccccc2c2cnn(CC(=O)NCCCN3CCCC(C)C3)c(=O)c21 (stereo not given)	-16	-4	-18	14	-8
O=c1c2sc(-c3ccccc3)cc2nc2n1CCC2	-10	1	-16	52*	-4
CCCCCCCCCCCCCCCC[N+](C)(C)CCN(Cc1ccc(OC)cc1)c1ncccn1	64*	/	46*	7	/
CC/C(=N\NC(=O)c1nnn(-c2nonc2N)c1CN(C)c1ccccc1)c1ccccc1	-19	-8	10	18	-10
Cc1sc2nc3ccc(N4CCCC4)nn3c(=O)c2c1C	1	-6	-15	48*	-2
Cc1nc2c(N=Nc3ccccc3F)c(N)nn2c(N)c1C#N	11	-6	-9	57	-8
CC(C)C(OC(=O)CN1C(=O)COc2ccccc21)C(=O)NC1CCCC1 (stereo not given)	-5	15	-18	12	-8
CCN(CC)CCOCCn1c(C)ccc1C	/	/	/	/	-4
C/C=C(/C)C(=O)OC1c2c(ccc3ccc(=O)oc23)OC(C)(C)C1OC(=O)/C(C)=C\C (stereo not given)	75*	-21	22	44*	-5
OC(c1ccccc1)(c1ccccc1)C1CCN(CCCOc2ccncc2)CC1	/	/	/	/	-9
COc1ccc(C(=O)NCC(=O)NCC(=O)OCc2ccc(Br)cc2)cc1	-17	-2	-31	25	-5
C[C@H](O)[C@@H]1C(=O)N2CCc3c([nH]c4c(-c5ccccc5)cccc34)[C@@H]2C[C@@H]1N(C)C(=O)OCc1ccccc1	/	/	/	/	5
CCOC(=O)CSCC(=O)N1N=C(c2cccs2)CC1c1ccc(F)cc1 (stereo not given)	-10	5	-25	13	-6
CCN(C(=O)COC(=O)c1ccc([N+](=O)[O-])o1)C1CCCCC1	1	/	-5	29*	0
CCCCCC(=O)N1C[C@H](n2cc(-c3ccc(F)cc3)nn2)[C@@H](O)C[C@@H]1c1ccc(Cl)cc1	/	/	/	/	-8
CN(C)C(=O)CSc1cnc2ccccc2n1	6	-17	-5	13	-1
COc1ccccc1CNC(=O)C(Cc1ccccc1)NC(=O)c1ccccc1 (stereo not given)	-23	/	2	19	2
CCCCNC(=O)c1cc2c(=O)n3cccc(C)c3nc2n(Cc2ccncc2)c1=N	-16	-19	-22	41*	-7
O=[N+]([O-])c1ccc(S(=O)(=O)NCCN2CCOCC2)cc1	8	4	-28	43*	-4
COc1cccc2c(=O)c3ccccc3oc12	-7	-4	-9	62*	-8
COc1ccccc1N(CC(O)Cn1nc(C)cc1C)S(=O)(=O)c1ccccc1 (stereo not given)	-12	-10	11	47*	-2
Cc1ccccc1NC(=S)N(Cc1cccs1)C1CCCCC1	-8	-22	-19	7	5
